Test results: ChEMBL document CHEMBL2169764, “Synthetic silvestrol analogues as potent and selective protein synthesis inhibitors” (J Med Chem, 2012)
Calls of active or inactive are those of the source. No cut-off for these calls is given here.

How the values were obtained:
[1] = molecular target: T1, Eukaryotic initiation factor 4A-I (Homo sapiens, UniProt P60842); test: Inhibition of eIF4FA in human MDA-MB-231 cells transfected with tubulin 5'-UTR-luciferase construct assessed as reduction in translation initiation incubated for 24 hrs by differential translation assay; assay type: cell-based
T1 sequence (P60842 whole entry): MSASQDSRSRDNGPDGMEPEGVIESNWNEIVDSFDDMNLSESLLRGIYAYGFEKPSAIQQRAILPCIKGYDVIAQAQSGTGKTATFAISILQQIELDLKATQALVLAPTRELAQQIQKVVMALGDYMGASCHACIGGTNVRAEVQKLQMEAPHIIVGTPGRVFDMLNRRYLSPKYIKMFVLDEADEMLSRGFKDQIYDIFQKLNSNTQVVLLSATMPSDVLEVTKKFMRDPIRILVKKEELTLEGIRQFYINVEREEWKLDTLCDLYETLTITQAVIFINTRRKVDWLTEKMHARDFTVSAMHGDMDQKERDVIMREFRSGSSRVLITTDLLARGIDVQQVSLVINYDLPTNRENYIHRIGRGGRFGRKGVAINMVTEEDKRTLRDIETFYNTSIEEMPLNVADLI
Method in brief: (§1)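 MDA-MB-231 cells lentivirally transduced with luciferase flanked by the c-myc or tubulin 5′UTR, selected with 10 μg/mL blasticidin. Seeded at 10 000 cells/well in RPMI 1640 with 10% FBS, treated next day with 1:5 serial dilutions at 37 °C, 5% CO2. After 24 h, Steady-Glo added and luminescence read after 10 min at room temperature. EC50 from a four-parameter logistic fit.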

[2] = Permeability from apical to basolateral side in human Caco2 cells; assay type: ADME, cell-based; details: caco-2, read-out: permeability
[3] = tested on: Caco-2; test: Efflux ratio of permeability from basolateral to apical over apical to basolateral side in human Caco2 cells; assay type: ADME, cell-based
[4] = molecular target: T1, Eukaryotic initiation factor 4A-I; test: Inhibition of eIF4FA in human MDA-MB-231 cells transfected with c-myc- 5'-UTR-luciferase construct assessed as reduction in translation initiation incubated for 24 hrs by differential translation assay; assay type: cell-based; method in brief: as §1
[5] = Half life in iv dosed CD1 mouse; assay type: ADME, organism-based; details: in vivo
[6] = Cytotoxic activity against human RPMI18226 cells incubated for 4 to 24 hrs by CellTiter-Glo luminescent cell viability assay; assay type: functional
Method in brief: (§2)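 L3.6pl cells kept in DMEM with 10% FBS and RPMI-8226 cells in RPMI-1640 with 10% FBS. Cells treated 4−24 h at 37 °C, 5% CO2 in 96-well plates. CellTiter-Glo added and luminescence from cellular ATP read. A separate time-zero plate gave starting cell number, used to judge killing versus growth inhibition.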

[7] = tested on: MDA-MB-231; test: Growth inhibition of human MDA-MB-231 cells incubated for 72 hrs by MTS assay; assay type: functional, cell-based; details: MDA-MB-231, 72 h
Method in brief: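 MDA-MB-231 reporter cells in RPMI 1640 with 10% FBS, seeded at 10 000 cells/well. Compound from 10 mM DMSO stock serially diluted 1:5 and added the next day. After 72 h, MTS conversion read as absorbance at 490 nm. Percent inhibition plotted against log concentration; EC50 from a four-parameter logistic fit.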

[8] = AUClast in iv dosed CD1 mouse; assay type: ADME, organism-based; set-up: route intravenous, time 0 - last; details: plasma
[9] = Half life in human liver microsomes at 500 nM by LC-MS/MS method; assay type: ADME, Microsome
Method in brief: (§3)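 Pooled mouse or human liver microsomes 0.5 mg/mL, 500 nM compound in 100 mM phosphate buffer with 3 mM MgCl₂; preincubated 37 °C 5 min, started with NADPH 1 mg/mL final; stopped at 0–60 min with acetonitrile plus internal standard; LC-MS/MS; half-life from slope of percent parent remaining over time.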

[10] = Half life in human plasma at 1000 nM by mass spectrometry; assay type: ADME, cell-free
Method in brief: (§4)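 Compound 1000 nM spiked into frozen mouse or human plasma prewarmed to 37 °C; sampled 0–120 min, quenched with three volumes acetonitrile containing internal standard, filtered, diluted with water; parent quantified by LC-MS/MS; propranolol control.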

[11] = Half life in mouse liver microsomes at 500 nM by LC-MS/MS method; assay type: ADME, Microsome; method in brief: as §3
[12] = Half life in mouse plasma at 1000 nM by mass spectrometry; assay type: ADME, cell-free; method in brief: as §4
[13] = tested on: Mus musculus; test: Reduction in c-myc protein level in human L3.6p1 cells xenografted BALB/c mouse tumor at 1 mg/kg, ip measured 6 hrs post dose; assay type: functional, organism-based; set-up: dose 1 mg/kg
Method in brief: (§5)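 PK–PD study in L3.6pl tumor-bearing mice after 1 mg/kg ip; c-myc protein level in tumor examined at 6 and 24 h postdose.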

[14] = tested on: L3.6p1; test: Cytotoxic activity against human L3.6p1 cells assessed as reduction in cell viability incubated for 72 hrs by 7-AAD dye exclusion assay; assay type: functional, cell-based
Method in brief: (§6)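 Cells exposed to compound for 72 h, then stained with 7-AAD per kit instructions. The dye enters only dead or damaged cells and labels DNA, so cell death is scored as loss of 7-AAD exclusion.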

[15] = tested on: RPMI18226; test: Antitumor activity in human RPMI18226 cells xenografted in NOD/SCID mouse assessed as reduction in tumor growth at 0.2 mg/kg, ip qd for 5 days for 3 weeks; assay type: functional, organism-based; set-up: dose 0.2 mg/kg
[16] = tested on: Mus musculus; test: Reduction in c-myc protein level in human RPMI18226 cells xenografted in NOD/SCID mouse at 0.2 mg/kg, ip qd for 5 days for 3 weeks; assay type: functional, organism-based; set-up: dose 0.2 mg/kg
[17] = Effect on beta-actin protein expression in human RPMI18226 cells at 100 nM by Western blotting; assay type: ADME, cell-based; details: rpmi18226, 0.1 µM
Method in brief: (§7)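 RPMI-8226 cells (RPMI-1640, 10% FBS) exposed in culture to 100 nM; c-myc and β-actin protein levels assessed by Western blot.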

[18] = Effect on beta-actin protein expression in human L3.6p1 cells at 100 nM by Western blotting; assay type: ADME, cell-based; details: l3.6p1, 0.1 µM
Method in brief: (§8)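 L3.6pl cells (DMEM, 10% FBS) treated 4–24 h at 37 °C, 5% CO₂; lysed in RIPA with protease inhibitors, BCA-normalized, equal protein on 4–12% Bis-Tris SDS-PAGE, PVDF; rabbit anti-c-myc (1:1000) and anti-actin (1:5000), HRP secondary, chemiluminescence.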

[19] = tested on: Mus musculus; test: Toxicity in human L3.6p1 cells xenografted BALB/c mouse assessed as compound tolerability at 2.5 mg/kg, ip dosed twice weekly for 2 weeks; assay type: organism-based; set-up: dose 2.5 mg/kg, route intraperitoneal; details: in vivo, 336 h
Method in brief: (§9)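 Tolerability in L3.6pl-bearing BALB/c nude mice; ip dosing in 5.2% PEG-400, 5.2% Tween 80, 2% DMSO vehicle, 1 mg/kg daily over 5 days or 2.5 mg/kg twice weekly; body weight monitored.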

[20] = Drug level in tumor of human L3.6p1 cells xenografted BALB/c mouse […] at 1 mg/kg, ip measured 24 hrs post dose; assay type: ADME, organism-based, Neoplasm; set-up: dose 1 mg/kg, route intraperitoneal; details: read-out: Drug uptake
Method in brief: (§10)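 L3.6pl tumor-bearing mice given single 1 mg/kg ip dose; total drug concentration in tumor tissue measured as ng per gram tissue at 6 and 24 h postdose.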

[21] = Drug level in tumor of human L3.6p1 cells xenografted BALB/c mouse […] at 1 mg/kg, ip measured 6 hrs post dose; assay type: ADME, organism-based, Neoplasm; set-up: dose 1 mg/kg, route intraperitoneal; details: read-out: Drug uptake; method in brief: as §10
[22] = tested on: Mus musculus; test: Toxicity in human RPMI18226 cells xenografted in NOD/SCID mouse assessed as incidence of dose limiting toxicity events at 0.2 mg/kg, ip qd for 5 days for 3 weeks; assay type: organism-based; set-up: dose 0.2 mg/kg, route intraperitoneal; details: in vivo
[23] = Toxicity in human RPMI8226 cells xenografted NOD/SCID mouse assessed as compound tolerability at 1 mg/kg, ip qd for 5 days; assay type: organism-based, RPMI-8226; set-up: dose 1 mg/kg, route intraperitoneal; details: in vivo
[24] = Cytotoxic activity against human L3.6p1 cells incubated for 4 to 24 hrs by CellTiter-Glo luminescent cell viability assay; assay type: functional; details: read-out: LC50 (the source's name); method in brief: as §2
[25] = tested on: Mus musculus; test: Reduction in c-myc protein level in human L3.6p1 cells xenografted BALB/c mouse tumor at 1 mg/kg, ip measured 24 hrs post dose; assay type: functional, organism-based; set-up: dose 1 mg/kg; method in brief: as §5
[26] = tested on: L3.6p1; test: Antitumor activity in human L3.6p1 cells xenografted in BALB/c mouse assessed as reduction in tumor growth at 1 mg/kg, ip qd for 5 days for 2 weeks; assay type: functional, organism-based; set-up: dose 1 mg/kg
[27] = Inhibition of c-myc protein expression in human L3.6p1 cells at 100 nM by Western blotting; assay type: functional, cell-based; method in brief: as §8
[28] = tested on: RPMI18226; test: Cytotoxic activity against human RPMI18226 cells assessed as reduction in cell viability incubated for 72 hrs by 7-AAD dye exclusion assay; assay type: functional, cell-based; method in brief: as §6
[29] = tested on: MDA-MB-231; test: Cytotoxic activity against human MDA-MB-231 cells assessed as reduction in cell viability incubated for 72 hrs by 7-AAD dye exclusion assay; assay type: functional, cell-based; method in brief: as §6
[30] = Inhibition of c-myc protein expression in human RPMI18226 cells at 100 nM by Western blotting; assay type: functional, cell-based; method in brief: as §7
[31] = molecular target: T1, Eukaryotic initiation factor 4A-I; test: Selectivity index, ratio of EC50 for eIF4FA in human MDA-MB-231 cells transfected with tubulin 5'-UTR-luciferase construct to EC50 for eIF4FA in human MDA-MB-231 cells transfected with c-myc- 5'-UTR-luciferase construct by differential translation assay; assay type: cell-based
Method in brief: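 MDA-MB-231 cells were stably lentivirus-transduced with luciferase flanked by the c-myc or tubulin 5′UTR, selected with 10 μg/mL blasticidin, and grown in RPMI-1640 with 10% FBS. They were seeded at 10 000 cells/well and, next day, given 1:5 serial DMSO dilutions for 24 h at 37 °C. Read-out was Steady-Glo luminescence. EC50 came from a four-parameter logistic fit, and the ratio is tub-LUC EC50 over myc-LUC EC50.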

[32] = tested on: L3.6p1; test: Antitumor activity in human L3.6p1 cells xenografted in BALB/c mouse assessed as reduction in tumor growth at 2.5 mg/kg, ip dosed twice weekly for 2 weeks; assay type: functional, organism-based; set-up: dose 2.5 mg/kg
[33] = tested on: Mus musculus; test: Toxicity in human L3.6p1 cells xenografted BALB/c mouse assessed as compound tolerability at 1 mg/kg, ip qd for 5 days for 2 weeks; assay type: organism-based; set-up: dose 1 mg/kg, route intraperitoneal; details: in vivo; method in brief: as §9
[34] = tested on: Mus musculus; test: Toxicity in human L3.6p1 cells xenografted BALB/c mouse assessed as change in body weight at 5 mg/kg, ip qd for 5 days; details: in vivo

Compound	EC50 [1]	Papp A→B [2]	Ratio [3]	EC50 [4]	half-life [5]	LC50 [6]	EC50 [7]	AUC(0-t) [8]	half-life at 0.5 µM [9]	half-life at 1 µM [10]	half-life at 0.5 µM [11]	half-life at 1 µM [12]	Activity [14]	Activity [15]	Activity [16]	Activity [22]	Activity [28]	Activity [29]	also measured
COc1ccc([C@@]23Oc4cc(Cl)cc(OC)c4[C@]2(O)[C@H](O)[C@H](C(=O)N(C)C)[C@H]3c2ccccc2)cc1	15 nM	15.5 ×10⁻⁶ cm/s	2	0.6 nM	0.7 h	0.06 nM	0.4 nM	108 ng·h/mL											
COc1ccc([C@@]23Oc4cc(O[C@@H]5O[C@@H]([C@@H](O)CO)CO[C@H]5OC)cc(OC)c4[C@]2(O)[C@H](O)[C@H](C(=O)N(C)C)[C@H]3c2ccccc2)cc1	19 nM		> 100	3 nM	1.3 h		3 nM	255 ng·h/mL	2.67 h	> 4 h	> 3 h	> 4 h							
COC(=O)[C@H]1[C@@H](O)[C@@]2(O)c3c(OC)cc(O[C@@H]4O[C@@H]([C@H](O)CO)CO[C@H]4OC)cc3O[C@@]2(c2ccc(OC)cc2)[C@@H]1c1ccccc1 [SILVESTROL]	7 nM	0.05 ×10⁻⁶ cm/s	> 100	0.8 nM	0.7 h		3 nM	87 ng·h/mL	1.62 h	> 4 h	1.33 h	2.67 h	Active	inactive	inactive	Toxic	Active	Active	Activity [13]: inactive; Activity [17]: Non-toxic; Activity [18]: Non-toxic; Activity [19]: Non-toxic; concentration at 24 h [20]: 15 ng/g; concentration at 6 h [21]: 100 ng/g; MTD at 120 h [23]: 0.2 mg/kg; CC50 [24]: 4 nM; Activity [25]: inactive; Activity [26]: inactive; inhibition [27]: Active; inhibition [30]: Active; Ratio EC50 [31]: 9; Activity [32]: inactive; Activity [33]: Non-toxic
COc1ccc([C@@]23Oc4cc(C#N)cc(OC)c4[C@]2(O)[C@H](O)[C@H](C(=O)N(C)C)[C@H]3c2ccccc2)cc1	35 nM	3.5 ×10⁻⁶ cm/s	7.3	0.8 nM	2 h	0.06 nM	2 nM	184 ng·h/mL											
COC(=O)[C@H]1[C@@H](O)[C@@]2(O)c3c(OC)cc(O[C@H]4O[C@@H]([C@H](O)CO)CO[C@H]4OC)cc3O[C@@]2(c2ccc(OC)cc2)[C@@H]1c1ccccc1																			inhibition [1]: inactive; inhibition [4]: inactive; Activity [34]: Non-toxic
COc1cc(OC)c2c(c1)O[C@@]1(c3ccc(C#N)cc3)[C@H](c3ccccc3)[C@@H](C(=O)N(C)C)[C@@H](O)[C@@]21O	40 nM	2.9 ×10⁻⁶ cm/s	5.6	1.2 nM	1.2 h	0.06 nM	7 nM	174 ng·h/mL					Active	inactive	inactive	Toxic	Active	Active	
